# Data as given in ChEMBL document CHEMBL1145984 (J Med Chem, 2003).
# Biological target: T1, Aminopeptidase N (Sus scrofa, UniProt P15145)
# T1 sequence (P15145 whole entry): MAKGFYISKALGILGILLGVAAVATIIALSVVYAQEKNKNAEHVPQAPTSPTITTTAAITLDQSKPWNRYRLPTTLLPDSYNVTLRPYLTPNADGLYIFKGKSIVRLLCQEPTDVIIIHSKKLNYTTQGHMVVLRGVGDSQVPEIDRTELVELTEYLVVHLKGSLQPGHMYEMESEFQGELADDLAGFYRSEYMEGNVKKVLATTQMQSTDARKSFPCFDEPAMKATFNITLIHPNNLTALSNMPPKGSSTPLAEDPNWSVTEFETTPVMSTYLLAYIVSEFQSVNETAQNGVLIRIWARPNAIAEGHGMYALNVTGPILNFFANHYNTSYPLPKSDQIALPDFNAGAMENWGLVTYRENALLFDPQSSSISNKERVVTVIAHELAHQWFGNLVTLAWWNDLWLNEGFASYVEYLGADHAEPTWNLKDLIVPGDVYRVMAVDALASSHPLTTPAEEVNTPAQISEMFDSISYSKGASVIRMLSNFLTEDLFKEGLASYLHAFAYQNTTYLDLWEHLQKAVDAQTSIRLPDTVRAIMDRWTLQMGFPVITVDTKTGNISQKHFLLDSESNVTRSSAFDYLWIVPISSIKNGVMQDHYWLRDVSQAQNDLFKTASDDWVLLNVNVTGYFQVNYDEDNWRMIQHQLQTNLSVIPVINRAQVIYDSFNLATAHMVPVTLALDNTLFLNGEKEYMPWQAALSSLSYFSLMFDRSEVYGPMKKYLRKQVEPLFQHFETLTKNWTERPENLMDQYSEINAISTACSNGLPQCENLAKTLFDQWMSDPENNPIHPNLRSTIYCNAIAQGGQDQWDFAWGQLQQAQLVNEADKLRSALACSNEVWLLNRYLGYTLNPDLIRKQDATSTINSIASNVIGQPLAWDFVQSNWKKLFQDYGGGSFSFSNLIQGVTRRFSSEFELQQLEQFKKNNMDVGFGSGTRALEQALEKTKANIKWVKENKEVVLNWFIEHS
# Experiment: Binding affinity towards aminopeptidase N (APN) from pig kidney
# Summary of the method: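 Porcine kidney APN (lyophilized, diluted in 50 mM potassium phosphate pH 7.2; 4 µg/mL final), inhibitor preincubated 60 min at room temperature, inhibitor solutions adjusted to pH 7.5. L-leucine p-nitroanilide 0.05–0.6 mM final starts reaction; A405 followed 10 min at 25 °C. Ki from Lineweaver-Burk plots of initial linear velocities, 3–4 inhibitor concentrations, each measured twice.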
row,Compound,Ki [nM]
1,CC(C)CC(CP(=O)(O)C(N)CCc1ccccc1)C(=O)O (stereo unspecified),1010
2,NC(CCc1ccccc1)P(=O)(O)CC(Cc1ccccc1)C(=O)O (stereo unspecified),276
3,CC(C)CC(N)P(=O)(O)CCC(=O)O (stereo unspecified),1410
4,NC(CCc1ccccc1)P(=O)(O)CC(Cc1ccc(O)cc1)C(=O)O (stereo unspecified),36
5,CC(C)CC(N)P(=O)(O)O (stereo unspecified),55000
6,CC(C)CC(CP(=O)(O)C(N)CC(C)C)C(=O)O (stereo in doubt; 27),1020
